Legend:
[1] = biological target: T1, Androgen receptor (Homo sapiens, UniProt P10275); test: Displacement of [3H]mibolerone from human Androgen receptor
T1 sequence (P10275 whole entry): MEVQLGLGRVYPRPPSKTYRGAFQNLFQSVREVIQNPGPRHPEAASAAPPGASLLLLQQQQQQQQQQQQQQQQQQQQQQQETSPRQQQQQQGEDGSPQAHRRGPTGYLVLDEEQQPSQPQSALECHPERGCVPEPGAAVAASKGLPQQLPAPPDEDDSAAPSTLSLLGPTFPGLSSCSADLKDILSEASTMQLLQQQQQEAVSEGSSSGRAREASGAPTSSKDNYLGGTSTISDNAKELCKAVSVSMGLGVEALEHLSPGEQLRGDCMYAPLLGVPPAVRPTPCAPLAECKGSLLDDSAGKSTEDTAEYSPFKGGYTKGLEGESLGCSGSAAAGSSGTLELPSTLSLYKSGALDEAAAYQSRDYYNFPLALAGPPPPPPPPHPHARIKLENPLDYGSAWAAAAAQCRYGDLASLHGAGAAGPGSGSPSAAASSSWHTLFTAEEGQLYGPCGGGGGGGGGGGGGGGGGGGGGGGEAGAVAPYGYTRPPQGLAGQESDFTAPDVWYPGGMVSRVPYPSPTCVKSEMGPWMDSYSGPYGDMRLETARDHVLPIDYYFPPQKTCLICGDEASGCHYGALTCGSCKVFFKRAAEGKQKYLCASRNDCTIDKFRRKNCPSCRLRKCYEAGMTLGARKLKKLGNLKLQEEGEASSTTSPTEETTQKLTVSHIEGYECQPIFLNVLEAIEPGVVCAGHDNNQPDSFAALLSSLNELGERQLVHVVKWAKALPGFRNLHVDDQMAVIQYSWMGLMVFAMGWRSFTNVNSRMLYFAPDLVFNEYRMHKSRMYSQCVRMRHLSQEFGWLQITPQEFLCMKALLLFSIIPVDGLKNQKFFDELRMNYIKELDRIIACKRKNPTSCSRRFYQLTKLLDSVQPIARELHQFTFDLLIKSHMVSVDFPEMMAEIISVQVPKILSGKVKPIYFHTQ

[2] = biological target: T2, Glucocorticoid receptor (Homo sapiens, UniProt P04150); test: Effect on human Glucocorticoid receptor (GR) in a whole cell assay to measure functional cellular GR-antagonism (GRAF)
T2 sequence (P04150 whole entry): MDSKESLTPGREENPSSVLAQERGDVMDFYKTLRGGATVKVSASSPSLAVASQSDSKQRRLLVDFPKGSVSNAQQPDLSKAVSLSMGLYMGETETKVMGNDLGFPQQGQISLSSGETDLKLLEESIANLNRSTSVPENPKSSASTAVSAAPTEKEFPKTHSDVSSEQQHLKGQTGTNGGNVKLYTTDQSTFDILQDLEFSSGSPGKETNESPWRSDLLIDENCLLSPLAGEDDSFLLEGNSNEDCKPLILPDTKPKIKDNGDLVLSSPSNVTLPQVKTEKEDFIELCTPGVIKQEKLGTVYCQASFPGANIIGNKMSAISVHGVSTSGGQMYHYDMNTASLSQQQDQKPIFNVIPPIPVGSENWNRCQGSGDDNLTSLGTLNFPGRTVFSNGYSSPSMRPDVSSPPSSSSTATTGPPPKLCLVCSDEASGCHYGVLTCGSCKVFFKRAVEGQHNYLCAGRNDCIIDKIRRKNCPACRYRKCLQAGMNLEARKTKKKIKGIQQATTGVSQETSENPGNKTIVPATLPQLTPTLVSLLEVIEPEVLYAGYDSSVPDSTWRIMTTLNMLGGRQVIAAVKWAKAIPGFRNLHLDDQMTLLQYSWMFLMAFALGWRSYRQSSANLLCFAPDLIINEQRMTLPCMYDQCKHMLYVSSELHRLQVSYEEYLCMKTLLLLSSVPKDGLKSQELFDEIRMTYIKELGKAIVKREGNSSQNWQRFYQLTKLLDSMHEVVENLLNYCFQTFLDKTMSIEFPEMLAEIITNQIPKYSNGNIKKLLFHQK

[3] = biological target: T3, Mineralocorticoid receptor (Homo sapiens, UniProt P08235); test: Displacement of [3H]aldosterone from human Mineralocorticoid receptor
T3 sequence (P08235 whole entry): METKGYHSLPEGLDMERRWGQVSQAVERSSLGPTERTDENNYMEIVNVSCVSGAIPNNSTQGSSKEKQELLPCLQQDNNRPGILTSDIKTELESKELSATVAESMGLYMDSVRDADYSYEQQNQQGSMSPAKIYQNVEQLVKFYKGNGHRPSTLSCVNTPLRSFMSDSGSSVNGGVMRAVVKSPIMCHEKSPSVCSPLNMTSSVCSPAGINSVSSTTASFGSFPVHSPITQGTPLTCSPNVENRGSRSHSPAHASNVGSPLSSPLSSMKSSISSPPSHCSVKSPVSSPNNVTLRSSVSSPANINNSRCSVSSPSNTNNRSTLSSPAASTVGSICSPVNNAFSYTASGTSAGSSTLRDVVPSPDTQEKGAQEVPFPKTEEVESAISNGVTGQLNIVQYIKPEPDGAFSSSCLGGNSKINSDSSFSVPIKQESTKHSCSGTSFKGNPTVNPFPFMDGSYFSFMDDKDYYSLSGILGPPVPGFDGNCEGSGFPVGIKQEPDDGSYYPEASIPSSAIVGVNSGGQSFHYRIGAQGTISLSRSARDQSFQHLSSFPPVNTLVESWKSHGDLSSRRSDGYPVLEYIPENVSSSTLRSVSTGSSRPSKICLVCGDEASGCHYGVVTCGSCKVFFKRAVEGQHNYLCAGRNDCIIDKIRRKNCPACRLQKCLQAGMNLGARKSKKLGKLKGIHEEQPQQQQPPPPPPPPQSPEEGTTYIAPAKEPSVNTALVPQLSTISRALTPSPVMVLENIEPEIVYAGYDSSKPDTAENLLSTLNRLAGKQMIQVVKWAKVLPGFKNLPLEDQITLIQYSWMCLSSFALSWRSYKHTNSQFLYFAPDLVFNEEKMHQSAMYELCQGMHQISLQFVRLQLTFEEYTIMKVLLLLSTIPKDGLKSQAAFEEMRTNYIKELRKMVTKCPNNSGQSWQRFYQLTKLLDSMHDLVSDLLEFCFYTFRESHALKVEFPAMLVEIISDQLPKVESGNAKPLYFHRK
Procedure, shortened: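 Human steroid receptor (PR, MR, AR, ERα) binding measured by radioligand displacement, with IC50s determined in duplicate. Values without a range come from a single experiment, and values with a range are geometric means of repeat experiments.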

Which IC50 [1] does the source give for `COc1cccc2c1-c1ccc(NS(C)(=O)=O)cc1C(c1cccc(F)c1)O2` (stereo not drawn) here?
Its IC50 is > 10000 nM.

And the IC50 [2]?
The IC50 was 76 nM.

And the IC50 [3]?
The IC50 was 683 nM.

What does the source list for `CCOc1cccc2c1-c1ccc(NS(C)(=O)=O)cc1C(c1ccccc1)O2` (stereo not drawn)?
IC50 [1]: > 10000 nM; IC50 [2]: 308 nM; IC50 [3]: 893 nM

What does the source list for `COc1cccc2c1-c1ccc(NS(C)(=O)=O)cc1C(c1cccs1)O2` (stereo not drawn)?
IC50 [1]: > 10000 nM; IC50 [2]: 66 nM; IC50 [3]: 2250 nM

With `COc1cccc2c1-c1ccc(NS(C)(=O)=O)cc1C(c1ccc(F)cc1)O2` (stereo not drawn) as the compound, how does the IC50 [1] read?
The IC50 was > 10000 nM.

What about the IC50 [3] of the same compound?
Its IC50 is 2480 nM.

How did the IC50 [1] turn out when `COc1cccc2c1-c1ccc(NS(C)(=O)=O)cc1C(c1ccc(C)cc1)O2` (stereo not drawn) was run?
The IC50 was > 10000 nM.

And the IC50 [3]?
The IC50 was 651 nM.

Reference: ChEMBL document CHEMBL1147539, “Synthesis and biological evaluation of novel, selective, nonsteroidal glucocorticoid receptor antagonists” (Bioorg Med Chem Lett, 2004)
